Laboratory results: ChEMBL document CHEMBL2331117 (J Med Chem, 2013)
In brackets after ≈: the same amount, converted by molar mass. Activity calls are given as the source filed them. No cut-off for these calls is given here.

Columns and labels:
[1] = Plasma protein binding in dog at 5 uM; format: ADME, cell-free, Canis lupus familiaris; settings: read-out: PPB (converted)
Mus musculus [2] = test: In vivo inhibition of mTORC1-mediated phosphorylation of pS6 at (serine 240/244) in human MCF7 cells xenografted into athymic nude mouse at 100 mg/kg, po after 4 hrs by Western blotting analysis relative to control; format: functional; settings: MCF7, 4 h
Outline: (§1)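 MCF-7 cells (DMEM, 10% FBS) were implanted subcutaneously at 5 × 10^6 cells in 50% cold HBSS/50% growth-factor-reduced matrigel into the hindflank of 5−8 week old female nude mice. At tumor size 40−150 mg, mice received a single oral dose of 100 mg/kg. Tumor lysates were pooled per group. Phospho-AKT (S473, T308), p70S6K (T389), S6 (S240/244) and 4E-BP1 (T37/46) were measured by Western blot normalized to α-tubulin.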

[3] = Metabolic stability in rat liver microsomes after 30 mins; format: ADME, Microsome; settings: read-out: Stability
[4] = Half life in CD rat at 3 mg/kg, iv; format: ADME, organism-based; parameters: dose 3 mg/kg, route intravenous; settings: in vivo
Outline: (§2)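 Single-dose PK: female athymic nude mice (10 mg/kg), female CD rats and male beagle dogs (3 mg/kg), male cynomolgus monkeys (3 mg/kg), given iv and by oral gavage. Solution in EPW (5% ethanol/45% PEG400/water), with 1:2 HCl (m/m) for mouse, rat and dog and 1:1.5 HCl (m/m) for monkey. Plasma levels followed over 24 h.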

[5] = biological target: Serine/threonine-protein kinase Chk1 (Homo sapiens, UniProt O14757); test: Inhibition of CHK1 (unknown origin)
Mus musculus [6] = test: In vivo inhibition of mTORC2-mediated phosphorylation of AKT at serine 473 in human MCF7 cells xenografted into athymic nude mouse at 100 mg/kg, po after 16 hrs by Western blotting analysis relative to control; format: functional; settings: MCF7, 16 h; outline: as §1
Mus musculus [7] = test: In vivo inhibition of mTORC2-mediated phosphorylation of AKT at […] in human PC3 cells xenografted into athymic nude mouse at 100 mg/kg, po after 1 hr by Western blotting analysis relative to control; format: functional; settings: PC-3, 1 h
Outline: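 Human PC-3 cells were implanted subcutaneously into the hindflank of male nude mice aged 5−8 weeks, at 3 × 10^6 cells (passages 10−14, >95% viability) in ice-cold HBSS. At a tumor size of 200−500 mg, mice got one oral 100 mg/kg dose. Tumors were taken at 1, 4, 8, 16, 24 and 32 h. Lysates (n = 5 per group) were pooled, and phospho-AKT (T308) was read by Western blot, normalized to α-tubulin.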

Mus musculus [8] = test: In vivo inhibition of mTORC1-mediated phosphorylation of pS6 at (serine 240/244) in human PC3 cells xenografted into athymic nude mouse at 100 mg/kg, po after 4 hrs by Western blotting analysis relative to control; format: functional; settings: PC-3, 4 h
Outline: (§3)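 PC-3 cells grown in DMEM with 20% FBS were implanted subcutaneously at 3 × 10^6 cells in ice-cold HBSS into the hindflank of 5−8 week old male nude mice. At tumor size 200−500 mg, mice received a single oral dose of 100 mg/kg. Plasma and tumors were collected at 1, 4, 8, 16, 24 and 32 h. Tumor lysates from each group (n = 5) were pooled. Phospho-proteins were quantified by Western blot and normalized to α-tubulin.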

[9] = Drug uptake in tumor of athymic mouse xenografted with human MCF7 cells at 100 mg/kg, po after 16hrs; format: ADME, organism-based, Neoplasm; parameters: dose 100 mg/kg, route oral; settings: read-out: Drug uptake
[10] = Tmax in cynomolgus monkey at 3 mg/kg, po; format: ADME, organism-based, Macaca fascicularis; parameters: dose 3 mg/kg, route oral; settings: in vivo
Mus musculus [11] = test: In vivo inhibition of mTORC2-mediated phosphorylation of AKT at […] in human MCF7 cells xenografted into athymic nude mouse at 100 mg/kg, po after 16 hrs by Western blotting analysis relative to control; format: functional; settings: MCF7, 16 h; outline: as §1
[12] = biological target: Phosphatidylinositol 3-kinase catalytic subunit type 3 (Homo sapiens, UniProt Q8NEB9); test: Inhibition of VPS34 (unknown origin)
[13] = Kinetic solubility of the compound; format: physicochemical; settings: read-out: Kinetic_solubility
[14] = Oral bioavailability in Beagle dog at 3 mg/kg; format: ADME, organism-based, Canis lupus familiaris; settings: in vivo
Outline: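 For single-dose PK, compound was given intravenously and by oral gavage as a solution in EPW (5% ethanol/45% PEG400/water + 1:2 HCl m/m). Doses were 10 mg/kg in female athymic nude mice and 3 mg/kg in female CD rats and male beagle dogs.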

[15] = Apparent permeability across MDCK cells; format: ADME, cell-based, Canis lupus familiaris; settings: dog
[16] = biological target: Serine/threonine-protein kinase mTOR (Rattus norvegicus) (UniProt P42346); test: Reversible inhibition of mTOR (unknown origin) assessed as enzyme recovery measured after dilution in presence of ATP relative to untreated control; settings: Homo sapiens
Plasma = test: Plasma concentration in athymic mouse plasma xenografted with human MCF7 cells at 100 mg/kg, po after 32 hrs; format: ADME, organism-based; parameters: dose 100 mg/kg, route oral; settings: in vivo, BLD = below limit of detection
Outline: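 MCF-7 cells (5 × 10^6, in 50% cold HBSS/50% growth-factor-reduced matrigel) were implanted subcutaneously in the hindflank of 5–8 week old female nude mice. At 40–150 mg tumour size, mice received a single oral dose of 100 mg/kg, and plasma was sampled at the listed times after dosing.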

[17] = Half life in athymic nude mouse at 10 mg/kg, iv; format: ADME, organism-based; parameters: dose 10 mg/kg, route intravenous; settings: in vivo; outline: as §2
[18] = biological target: Cell division cycle 7-related protein kinase (Homo sapiens, UniProt O00311); test: Inhibition of CDC7 (unknown origin)
Mus musculus [19] = test: In vivo inhibition of mTORC1-mediated phosphorylation of pS6 at (serine 240/244) in human PC3 cells xenografted into athymic nude mouse at 100 mg/kg, po after 24 hrs by Western blotting analysis relative to control; format: functional; settings: PC-3, 24 h; outline: as §3
Mus musculus [20] = test: In vivo inhibition of mTORC2-mediated phosphorylation of AKT at serine 473 in human PC3 cells xenografted into athymic nude mouse at 100 mg/kg, po after 32 hrs by Western blotting analysis relative to control; format: functional; settings: PC-3, 32 h; outline: as §3
Mus musculus [21] = test: In vivo inhibition of mTORC1-mediated phosphorylation of p70S6K at […] in human MCF7 cells xenografted into athymic nude mouse at 100 mg/kg, po after 32 hrs by Western blotting analysis relative to control; format: functional; settings: MCF7, 32 h; outline: as §1
Mus musculus [22] = test: In vivo inhibition of mTORC1-mediated phosphorylation of p70S6K at […] in human PC3 cells xenografted into athymic nude mouse at 100 mg/kg, po after 1 hr by Western blotting analysis relative to control; format: functional; settings: PC-3, 1 h; outline: as §3
[23] = Clearance in cynomolgus monkey at 3 mg/kg, iv; format: ADME, organism-based, Macaca fascicularis; parameters: dose 3 mg/kg, route intravenous; settings: in vivo; outline: as §2
Mus musculus [24] = test: In vivo inhibition of mTORC1-mediated phosphorylation of pS6 at (serine 240/244) in human MCF7 cells xenografted into athymic nude mouse at 100 mg/kg, po after 1 hr by Western blotting analysis relative to control; format: functional; settings: MCF7, 1 h; outline: as §1
[25] = biological target: Proto-oncogene tyrosine-protein kinase Src (Homo sapiens, UniProt P12931); test: Inhibition of SRC (unknown origin)
Mus musculus [26] = test: In vivo inhibition of mTORC1-mediated phosphorylation of 4EBP1 at ([…]) in human PC3 cells xenografted into athymic nude mouse at 100 mg/kg, po after 8 hrs by Western blotting analysis relative to control; format: functional; settings: PC-3, 8 h; outline: as §3

Phosphatidylinositol 3-kinase catalytic subunit type 3, sequence (Q8NEB9 whole entry): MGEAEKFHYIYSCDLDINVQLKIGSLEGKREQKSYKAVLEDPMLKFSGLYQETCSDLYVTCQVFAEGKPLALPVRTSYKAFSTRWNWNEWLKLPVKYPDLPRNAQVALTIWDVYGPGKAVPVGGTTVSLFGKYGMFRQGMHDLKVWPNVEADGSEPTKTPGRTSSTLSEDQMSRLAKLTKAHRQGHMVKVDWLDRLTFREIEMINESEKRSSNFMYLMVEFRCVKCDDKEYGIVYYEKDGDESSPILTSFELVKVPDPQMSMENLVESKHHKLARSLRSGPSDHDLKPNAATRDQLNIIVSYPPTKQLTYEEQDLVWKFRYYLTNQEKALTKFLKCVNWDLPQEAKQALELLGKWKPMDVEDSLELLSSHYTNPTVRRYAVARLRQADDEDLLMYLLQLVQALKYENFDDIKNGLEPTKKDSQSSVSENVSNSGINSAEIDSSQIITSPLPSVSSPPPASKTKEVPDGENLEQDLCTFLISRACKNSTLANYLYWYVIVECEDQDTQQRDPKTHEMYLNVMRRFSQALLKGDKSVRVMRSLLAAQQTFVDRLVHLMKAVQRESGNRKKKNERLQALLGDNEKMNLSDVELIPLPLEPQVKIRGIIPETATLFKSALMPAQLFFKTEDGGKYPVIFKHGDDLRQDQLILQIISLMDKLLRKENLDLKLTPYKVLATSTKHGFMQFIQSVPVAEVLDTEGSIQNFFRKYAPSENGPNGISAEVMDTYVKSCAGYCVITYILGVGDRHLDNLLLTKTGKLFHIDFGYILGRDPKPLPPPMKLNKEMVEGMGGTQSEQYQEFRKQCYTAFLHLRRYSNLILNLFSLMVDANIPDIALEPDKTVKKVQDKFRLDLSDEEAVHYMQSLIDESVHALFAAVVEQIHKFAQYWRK
Serine/threonine-protein kinase Chk1, sequence (O14757 whole entry): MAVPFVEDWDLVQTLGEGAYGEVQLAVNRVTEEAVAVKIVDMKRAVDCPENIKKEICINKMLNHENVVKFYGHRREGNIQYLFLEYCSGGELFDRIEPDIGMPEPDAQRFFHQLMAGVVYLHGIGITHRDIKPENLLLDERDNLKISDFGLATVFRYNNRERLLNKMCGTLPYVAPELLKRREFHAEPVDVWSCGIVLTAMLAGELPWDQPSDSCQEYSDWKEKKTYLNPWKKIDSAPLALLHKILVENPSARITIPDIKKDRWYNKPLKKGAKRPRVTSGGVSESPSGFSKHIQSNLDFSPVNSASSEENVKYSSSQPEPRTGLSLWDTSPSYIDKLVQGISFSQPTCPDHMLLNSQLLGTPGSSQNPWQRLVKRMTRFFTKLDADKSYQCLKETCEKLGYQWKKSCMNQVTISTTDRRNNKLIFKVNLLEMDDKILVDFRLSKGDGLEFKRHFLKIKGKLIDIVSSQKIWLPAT
Cell division cycle 7-related protein kinase, sequence (O00311 whole entry): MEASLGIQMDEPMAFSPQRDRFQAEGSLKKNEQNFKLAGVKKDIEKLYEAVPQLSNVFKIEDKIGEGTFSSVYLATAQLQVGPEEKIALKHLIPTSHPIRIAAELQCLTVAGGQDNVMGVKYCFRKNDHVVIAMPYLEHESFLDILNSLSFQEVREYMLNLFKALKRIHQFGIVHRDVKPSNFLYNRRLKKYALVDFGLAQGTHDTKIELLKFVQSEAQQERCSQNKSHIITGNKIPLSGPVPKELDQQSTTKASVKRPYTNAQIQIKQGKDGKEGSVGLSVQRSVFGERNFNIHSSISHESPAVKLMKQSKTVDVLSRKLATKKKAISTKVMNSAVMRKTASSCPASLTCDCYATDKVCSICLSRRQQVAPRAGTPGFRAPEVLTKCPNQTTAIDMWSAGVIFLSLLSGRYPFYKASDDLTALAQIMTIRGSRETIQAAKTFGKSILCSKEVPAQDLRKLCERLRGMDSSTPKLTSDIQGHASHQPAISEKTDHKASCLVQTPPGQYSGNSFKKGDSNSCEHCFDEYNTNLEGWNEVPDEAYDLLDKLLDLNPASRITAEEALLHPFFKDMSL
Proto-oncogene tyrosine-protein kinase Src, sequence (P12931 2-536 limits assumed): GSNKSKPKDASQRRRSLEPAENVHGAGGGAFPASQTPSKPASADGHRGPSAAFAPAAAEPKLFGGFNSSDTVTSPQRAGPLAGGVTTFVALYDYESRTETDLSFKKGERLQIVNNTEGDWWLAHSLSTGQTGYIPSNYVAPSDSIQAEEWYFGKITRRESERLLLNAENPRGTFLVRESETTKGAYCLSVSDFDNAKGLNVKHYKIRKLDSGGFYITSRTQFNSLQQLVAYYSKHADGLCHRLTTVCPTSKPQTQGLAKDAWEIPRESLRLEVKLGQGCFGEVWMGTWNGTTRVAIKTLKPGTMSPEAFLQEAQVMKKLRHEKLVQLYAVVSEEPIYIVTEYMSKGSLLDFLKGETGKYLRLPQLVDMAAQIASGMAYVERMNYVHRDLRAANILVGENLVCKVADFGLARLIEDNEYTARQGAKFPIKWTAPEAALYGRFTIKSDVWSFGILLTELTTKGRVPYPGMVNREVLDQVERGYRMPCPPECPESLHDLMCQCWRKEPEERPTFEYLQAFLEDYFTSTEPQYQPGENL

Cc1c(C(=O)N2CCOc3ccc(-c4ccc(N)nc4)cc3C2)ccc(S(C)(=O)=O)c1F
fraction unbound at 5 µM [1]: 0.11
inhibition in vivo at 100 mg/kg (Mus musculus [2]): 94%
remaining at 0.5 h [3]: 78%
half-life [4]: 0.45 h
IC50 [5]: > 3.5 µM
inhibition in vivo at 100 mg/kg (Mus musculus [6]): 69%
inhibition in vivo at 100 mg/kg (Mus musculus [7]): -24%
inhibition in vivo at 100 mg/kg (Mus musculus [8]): 90%
concentration at 16 h [9]: 2740 nM
Tmax [10]: 2 h
inhibition in vivo at 100 mg/kg (Mus musculus [11]): 43%
IC50 [12]: > 3.5 µM
solubility kinetic [13]: 232 µM (≈ 106 µg/mL)
bioavailability [14]: 69.6%
Papp [15]: 15.1 ×10⁻⁶ cm/s
inhibition [16]: inactive
Cp (Plasma): BLD
half-life [17]: 1.35 h
IC50 [18]: > 3.5 µM
inhibition in vivo at 100 mg/kg (Mus musculus [19]): 8%
inhibition in vivo at 100 mg/kg (Mus musculus [20]): 10%
inhibition in vivo at 100 mg/kg (Mus musculus [21]): 2%
inhibition in vivo at 100 mg/kg (Mus musculus [22]): 87%
clearance [23]: 84.2 mL/min/kg
inhibition in vivo at 100 mg/kg (Mus musculus [24]): 96%
IC50 [25]: > 3.5 µM
inhibition in vivo at 100 mg/kg (Mus musculus [26]): 92%
